Results published in ChEMBL document CHEMBL4665798, “Novel Human Urate Transporter 1 Inhibitors as Hypouricemic Drug Candidates with Favorable Druggability” (J Med Chem, 2020).

Tests used:
[1] = Sub-acute toxicity in Kunming mouse assessed as hepatocellular condensation of liver at 50 mg/kg, po administered as single dose every other day for 14 days by H and E staining based assay; format: organism-based; settings: in vivo, 336 h, time 14 day
[2] = Sub-acute toxicity in Kunming mouse assessed as ballooning degeneration of liver at 50 mg/kg, po administered as single dose every other day for 14 days by H and E staining based assay; format: organism-based; settings: in vivo, 336 h, time 14 day
[3] = Sub-acute toxicity in Kunming mouse assessed as congestion in hepatic central vein at 50 mg/kg, po administered as single dose every other day for 14 days by H and E staining based assay; format: organism-based; settings: in vivo, 336 h, time 14 day
[4] = Sub-acute toxicity in Kunming mouse assessed as hydropic degeneration of hepatocytes at 50 mg/kg, po administered as single dose every other day for 14 days by H and E staining based assay; format: organism-based; settings: in vivo, 336 h, time 14 day
[5] = Sub-acute toxicity in female Kunming mouse assessed as increase in body weight at 50 mg/kg, po administered once every second day for 14 days; format: organism-based; settings: in vivo, 336 h, time 14 day
[6] = Acute toxicity in female Kunming mouse assessed as change in body weight at 500 mg/kg, ig measured for 1 week; format: organism-based; settings: in vivo, po, 168 h, time 1 weeks
[7] = Acute toxicity in Kunming mouse assessed as induction of abnormal behaviors by measuring lethargy at 500 mg/kg, ig; format: organism-based; settings: in vivo, po
[8] = Acute toxicity in Kunming mouse assessed as death at 500 mg/kg, ig measured for 1 week; format: organism-based; settings: in vivo, po, 168 h, time 1 weeks
[9] = Clearance in Sprague-Dawley rat at 1 mg/kg, iv by LC-MS analysis; format: ADME, organism-based; settings: in vivo
[10] = Half-life in Sprague-Dawley rat at 1 mg/kg, iv by LC-MS analysis; format: ADME, organism-based; settings: in vivo
[11] = MRT (0 to infinity) in Sprague-Dawley rat at 1 mg/kg, iv by LC-MS analysis; format: ADME, organism-based; settings: in vivo
[12] = AUC (0 to infinity) in Sprague-Dawley rat at 1 mg/kg, iv by LC-MS analysis; format: ADME, organism-based; set-up: time infinity, route intravenous, dose 1 mg/kg; settings: in vivo
[13] = AUC (0 to t) in Sprague-Dawley rat at 1 mg/kg, iv by LC-MS analysis; format: ADME, organism-based; set-up: dose 1 mg/kg; settings: in vivo
[14] = target: Cytochrome P450 3A4 (Homo sapiens, UniProt P08684); test: Inhibition of CYP3A4 in human liver microsome using midazolam as substrate measured after 20 mins in presence of NADPH by LC-MS/MS analysis
Cytochrome P450 3A4, sequence (P08684 whole entry): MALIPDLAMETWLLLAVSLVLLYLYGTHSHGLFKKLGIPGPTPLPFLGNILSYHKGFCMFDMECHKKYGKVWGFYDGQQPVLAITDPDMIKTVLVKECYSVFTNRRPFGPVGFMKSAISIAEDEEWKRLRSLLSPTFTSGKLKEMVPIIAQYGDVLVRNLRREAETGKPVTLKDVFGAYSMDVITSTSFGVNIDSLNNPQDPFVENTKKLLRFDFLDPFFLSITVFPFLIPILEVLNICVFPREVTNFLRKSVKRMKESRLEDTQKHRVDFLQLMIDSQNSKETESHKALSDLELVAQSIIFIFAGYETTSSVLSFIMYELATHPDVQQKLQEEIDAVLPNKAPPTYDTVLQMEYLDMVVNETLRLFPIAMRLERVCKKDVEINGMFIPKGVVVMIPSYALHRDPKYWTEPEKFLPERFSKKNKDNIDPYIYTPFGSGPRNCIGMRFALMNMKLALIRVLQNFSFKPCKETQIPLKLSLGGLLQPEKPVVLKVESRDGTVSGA

[15] = target: Cytochrome P450 2D6 (Homo sapiens, UniProt P10635); test: Inhibition of CYP2D6 in human liver microsome using probe substrate measured after 20 mins in presence of NADPH by LC-MS/MS analysis
Cytochrome P450 2D6, sequence (P10635 whole entry): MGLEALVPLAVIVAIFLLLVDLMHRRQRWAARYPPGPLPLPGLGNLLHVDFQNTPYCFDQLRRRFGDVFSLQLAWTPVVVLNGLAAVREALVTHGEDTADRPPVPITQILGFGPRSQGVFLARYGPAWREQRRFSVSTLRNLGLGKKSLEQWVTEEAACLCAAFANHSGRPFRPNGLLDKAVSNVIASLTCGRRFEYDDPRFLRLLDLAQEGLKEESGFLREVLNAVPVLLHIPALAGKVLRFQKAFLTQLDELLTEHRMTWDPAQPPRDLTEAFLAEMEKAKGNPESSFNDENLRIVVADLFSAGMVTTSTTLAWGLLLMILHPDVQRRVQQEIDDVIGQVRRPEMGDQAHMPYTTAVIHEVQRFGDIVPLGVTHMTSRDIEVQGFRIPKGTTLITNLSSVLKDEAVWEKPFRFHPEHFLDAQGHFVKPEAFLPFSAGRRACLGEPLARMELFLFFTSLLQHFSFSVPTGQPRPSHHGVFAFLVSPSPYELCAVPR

[16] = target: Cytochrome P450 2C19 (Homo sapiens, UniProt P33261); test: Inhibition of CYP2C19 in human liver microsome using probe substrate measured after 20 mins in presence of NADPH by LC-MS/MS analysis
Cytochrome P450 2C19, sequence (P33261 whole entry): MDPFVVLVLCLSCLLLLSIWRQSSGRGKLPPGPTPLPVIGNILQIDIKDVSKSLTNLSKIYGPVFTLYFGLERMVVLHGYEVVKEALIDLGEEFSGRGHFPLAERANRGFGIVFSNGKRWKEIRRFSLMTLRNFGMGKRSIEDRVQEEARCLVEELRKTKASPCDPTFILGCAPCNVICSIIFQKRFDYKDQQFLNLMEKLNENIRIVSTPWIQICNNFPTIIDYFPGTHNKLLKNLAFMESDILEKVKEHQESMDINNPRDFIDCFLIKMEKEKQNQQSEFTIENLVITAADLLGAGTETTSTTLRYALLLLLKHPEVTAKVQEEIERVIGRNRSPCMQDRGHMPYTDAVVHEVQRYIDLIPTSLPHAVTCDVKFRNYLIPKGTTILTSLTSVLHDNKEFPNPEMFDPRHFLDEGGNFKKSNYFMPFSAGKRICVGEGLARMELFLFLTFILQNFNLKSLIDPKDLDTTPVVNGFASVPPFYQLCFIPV

[17] = target: Cytochrome P450 2C9 (Homo sapiens, UniProt P11712); test: Inhibition of CYP2C9 in human liver microsome using probe substrate measured after 20 mins in presence of NADPH by LC-MS/MS analysis
Cytochrome P450 2C9, sequence (P11712 whole entry): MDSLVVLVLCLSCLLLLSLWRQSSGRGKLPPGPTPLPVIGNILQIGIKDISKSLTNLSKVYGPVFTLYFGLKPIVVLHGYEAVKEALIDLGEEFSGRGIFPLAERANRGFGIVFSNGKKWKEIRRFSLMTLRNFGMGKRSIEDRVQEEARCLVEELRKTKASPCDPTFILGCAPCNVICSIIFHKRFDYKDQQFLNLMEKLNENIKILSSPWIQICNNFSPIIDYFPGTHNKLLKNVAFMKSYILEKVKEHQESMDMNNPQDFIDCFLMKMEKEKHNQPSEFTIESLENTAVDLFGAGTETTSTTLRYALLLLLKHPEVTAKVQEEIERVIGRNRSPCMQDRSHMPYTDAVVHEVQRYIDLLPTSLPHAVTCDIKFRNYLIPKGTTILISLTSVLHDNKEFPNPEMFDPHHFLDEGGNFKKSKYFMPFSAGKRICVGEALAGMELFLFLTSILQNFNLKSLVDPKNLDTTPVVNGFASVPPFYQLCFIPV

[18] = target: T1, Cytochrome P450 1A2 (Homo sapiens, UniProt P05177); test: Inhibition of CYP1A2 in human liver microsome using probe substrate measured after 20 mins in presence of NADPH by LC-MS/MS analysis
T1 sequence (P05177 whole entry): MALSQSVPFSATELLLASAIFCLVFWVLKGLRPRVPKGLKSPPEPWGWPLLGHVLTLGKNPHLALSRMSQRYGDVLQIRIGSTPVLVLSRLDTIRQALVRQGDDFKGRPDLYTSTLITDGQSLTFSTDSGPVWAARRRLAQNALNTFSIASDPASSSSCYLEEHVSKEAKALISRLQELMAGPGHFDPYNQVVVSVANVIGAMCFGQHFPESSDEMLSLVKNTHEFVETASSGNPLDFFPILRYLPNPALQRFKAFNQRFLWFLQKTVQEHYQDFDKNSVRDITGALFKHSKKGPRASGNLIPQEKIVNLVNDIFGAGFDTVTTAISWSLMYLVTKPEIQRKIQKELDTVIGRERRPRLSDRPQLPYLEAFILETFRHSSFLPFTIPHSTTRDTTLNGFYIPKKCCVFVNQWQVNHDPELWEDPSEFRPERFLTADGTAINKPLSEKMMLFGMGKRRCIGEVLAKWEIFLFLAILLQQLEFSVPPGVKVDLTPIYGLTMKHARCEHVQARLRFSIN

[19] = target: T2, Solute carrier family 22 member 12 (Homo sapiens, UniProt Q96S37); test: Inhibition of human URAT1 expressed in HEK293T cells assessed as reduction in [14C]uric acid uptake preincubated for 15 mins followed by [14C]uric acid addition by liquid scintillation counting method; format: cell-based
T2 sequence (Q96S37 whole entry): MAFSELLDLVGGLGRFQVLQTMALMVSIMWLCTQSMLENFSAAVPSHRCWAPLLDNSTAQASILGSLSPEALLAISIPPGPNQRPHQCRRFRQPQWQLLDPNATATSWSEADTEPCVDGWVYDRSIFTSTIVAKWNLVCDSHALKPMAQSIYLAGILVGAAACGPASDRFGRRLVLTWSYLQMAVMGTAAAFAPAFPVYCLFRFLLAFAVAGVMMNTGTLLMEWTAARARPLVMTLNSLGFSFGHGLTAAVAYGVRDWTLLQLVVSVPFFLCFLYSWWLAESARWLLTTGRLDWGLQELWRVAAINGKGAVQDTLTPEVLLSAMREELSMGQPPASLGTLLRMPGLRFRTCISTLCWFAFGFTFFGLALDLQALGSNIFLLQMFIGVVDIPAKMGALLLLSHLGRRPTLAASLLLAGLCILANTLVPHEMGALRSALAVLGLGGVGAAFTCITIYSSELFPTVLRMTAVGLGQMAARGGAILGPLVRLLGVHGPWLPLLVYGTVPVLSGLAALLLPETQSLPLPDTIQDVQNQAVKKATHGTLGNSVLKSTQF

[20] = tested on: Mus musculus; test: Hypouricemic activity in Kunming mouse model of xanthine/potassium oxonate-induced acute hyperuricemia assessed as decrease in serum uric acid level at 2 mg/kg administered 3 hrs prior to xanthine/potassium oxonate and measured after 6 hrs relative to control; format: functional; set-up: scale not given: the % may be the effect or the level left; settings: time 9 hrs
Summary of the method: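 Male Kunming mice, hyperuricemia induced by intragastric xanthine plus subcutaneous potassium oxonate (0.2 mL each). […] Groups: normal vehicle, untreated model, active control, test. Serum uric acid measured. Decrease ratio = (model SUA − compound SUA)/(model SUA − vehicle SUA).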

[21] = Sub-acute toxicity in Kunming mouse assessed as death at 50 mg/kg, po administered once every second day for 14 days; format: organism-based; settings: in vivo, 336 h, time 14 day
[22] = Sub-acute toxicity in Kunming mouse assessed as lethargy at 50 mg/kg, po administered once every second day for 14 days; format: organism-based; settings: in vivo, 336 h, time 14 day
[23] = Sub-acute toxicity in Kunming mouse assessed as clonic convulsion at 50 mg/kg, po administered once every second day for 14 days; format: organism-based; settings: in vivo, 336 h, time 14 day
[24] = Sub-acute toxicity in Kunming mouse assessed as anorexia at 50 mg/kg, po administered once every second day for 14 days; format: organism-based; settings: in vivo, 336 h, time 14 day
[25] = Sub-acute toxicity in Kunming mouse assessed as appearance of ruffled fur at 50 mg/kg, po administered once every second day for 14 days; format: organism-based; settings: in vivo, 336 h, time 14 day

| Structure (SMILES) | Activity [1] | Activity [2] | Activity [3] | Activity [4] | Activity [5] | Activity [6] | Activity [7] | Activity [8] | clearance [9] | half-life [10] | MRT inf [11] | AUC(0-inf) [12] | AUC(0-t) [13] | IC50 [14] | IC50 [15] | IC50 [16] | IC50 [17] | IC50 [18] | IC50 [19] | Activity [20] | further results |
| --- | --- | --- | --- | --- | --- | --- | --- | --- | --- | --- | --- | --- | --- | --- | --- | --- | --- | --- | --- | --- | --- |
| CC(Sc1nc2ncccc2n1-c1ccc(C2CC2)c2ccccc12)C(=O)O (racemic) | Non-Toxic | Non-Toxic | Non-Toxic | Non-Toxic | Non-Toxic | Non-Toxic | Non-Toxic | Non-Toxic | 4.4 mL/min/kg | 3.1 h | 2.7 h | 3910 ng·h/mL | 3480 ng·h/mL | > 50 µM | > 50 µM | 48.7 µM | 20 µM | > 50 µM | 1.57 µM | 92.89% | Activity [21]: Non-Toxic; Activity [22]: Non-Toxic; Activity [23]: Non-Toxic; Activity [24]: Non-Toxic; Activity [25]: Non-Toxic |
| O=C(CSc1nnc(Br)n1-c1ccc(C2CC2)c2ccccc12)NS(=O)(=O)c1ccc(Br)cc1 | Non-Toxic | Non-Toxic | Non-Toxic | Non-Toxic | Non-Toxic | Non-Toxic | Non-Toxic | Non-Toxic | 5.46 mL/min/kg | 5 h | 4.3 h | 3090 ng·h/mL | 3030 ng·h/mL | > 50 µM | > 50 µM | 20.6 µM | 0.636 µM | > 50 µM | 4.17 µM | 97.84% | Activity [21]: Non-Toxic; Activity [22]: Non-Toxic; Activity [23]: Non-Toxic; Activity [24]: Non-Toxic; Activity [25]: Non-Toxic |
